Measured values collected from several papers.
Compare with care: the assays were run in different laboratories.
Target: Activin receptor type-1-like (ACVRL1, Homo sapiens, UniProt P37023)

| Compound | observed | mode | technique | concentration | measurement | result |
| --- | --- | --- | --- | --- | --- | --- |
| COc1cc(Cl)c(C(=O)N[C@@H](CN[C@H]2CC[C@@H](N)CC2)Cc2ccc(C#N)cc2)cc1-c1ccc(CN[C@H](C)c2ccc(C)cc2)o1 | enzyme activity | inhibitor | – | 1 µM | remaining activity | 123% |
| Cc1sc(C(=O)NC2COC2)cc1-n1cc(NC(=O)Nc2c(F)cccc2Cl)cn1 | enzyme activity | inhibitor | – | 10 µM | remaining activity | 78.7% |
| CCN(CC)CCNC(=O)c1c(C)[nH]c(/C=C2\C(=O)Nc3ccc(F)cc32)c1C | cell-free assay | – | – | 0.5 µM | remaining signal | 112% |
| N#Cc1ccc(Nc2ccc3[nH]c(=O)[nH]c3c2)c(Cl)c1 | binding | – | competition with immobilised ligand | 1 µM | remaining binding | 100% |
| Cc1ccc(NC(=O)c2ccc(C)c(C(F)(F)F)c2)cc1C#Cc1nn(C2CCC(O)CC2)c2ncnc(N)c12 (stereo not shown) | cell-free assay | – | – | 10 µM | remaining signal | 71% |
| Cc1ccc(C(=O)NCc2ccsc2)cc1C#Cc1cn(C(C)C)c2ncnc(N)c12 | enzyme activity | inhibitor | – | 1 µM | activity vs control | 94% |
| CO[C@@H](C)c1c(Nc2ccc([C@H](N(C)C(=O)C3CCS(=O)(=O)CC3)C(F)(F)F)cc2)cnc2cc(Cl)nn12 | cell-free assay | – | competition with immobilised ligand | 1 µM | remaining binding | 100% |
| Cc1ccc(C(=O)Nc2ccc(CN3CCN(C)CC3)c(C(F)(F)F)c2)cc1C#Cc1cnc2cccnn12 | cell-free assay | – | – | 23.5 nM | remaining signal | 100% |
| CC(C)(C)c1nc2c(s1)c1nc(N)ncc1c1ccc(NS(=O)(=O)c3c(F)cccc3F)c(F)c12 | enzyme activity | inhibitor | radiometric | 1 µM | remaining activity | 87% |
| O=C1Nc2ccc(Cl)cc2C1=Cc1cc(Cl)c(O)c(Cl)c1 | cell-free assay | – | – | 0.5 µM | remaining signal | 96.4% |
| CN1CC(Oc2cnc(C#N)cc2-c2ccn3nc(NC(=O)C4CC4)cc3c2)C1 | enzyme activity | inhibitor | – | 1 µM | inhibition | 4% |
| COc1cc2c(N3CCN(C(=O)Nc4ccc(OC(C)C)cc4)CC3)ncnc2cc1OCCCN1CCCCC1 | cell-free assay | – | – | 0.5 µM | remaining signal | 102% |
| Cc1nccc(COC(=O)N2C[C@@H]3[C@@H](CNC(=O)c4ccc5[nH]nnc5c4)[C@@H]3C2)n1 | binding | – | competition with immobilised ligand | 1 µM | remaining binding | 100% |
| O=C(Nc1cnn(-c2csc(C(=O)NC3COC3)c2)c1)Nc1c(F)cccc1Cl | enzyme activity | inhibitor | – | 5 µM | remaining activity | 120% |
| CCCCN(CCCC)C(=O)CN1C[C@H](c2cc(OC)c3c(c2)OCO3)[C@@H](C(=O)O)[C@@H]1CC(C)(C)CCC | cell-free assay | – | competition with immobilised ligand | 1 µM | remaining binding | 100% |
| C#Cc1cccc(Nc2ncnc3cc(OCCOC)c(OCCOC)cc23)c1 | cell-free assay | – | – | 0.5 µM | remaining signal | 101% |
